# Legend:
# [1] = molecular target: T1, Human rhinovirus A protease (Human rhinovirus sp.) (UniProt Q4U254); assay: Rate of inactivation of Human Rhinovirus 14 (HRV14) Protease 3C
# T1 sequence (whole entry): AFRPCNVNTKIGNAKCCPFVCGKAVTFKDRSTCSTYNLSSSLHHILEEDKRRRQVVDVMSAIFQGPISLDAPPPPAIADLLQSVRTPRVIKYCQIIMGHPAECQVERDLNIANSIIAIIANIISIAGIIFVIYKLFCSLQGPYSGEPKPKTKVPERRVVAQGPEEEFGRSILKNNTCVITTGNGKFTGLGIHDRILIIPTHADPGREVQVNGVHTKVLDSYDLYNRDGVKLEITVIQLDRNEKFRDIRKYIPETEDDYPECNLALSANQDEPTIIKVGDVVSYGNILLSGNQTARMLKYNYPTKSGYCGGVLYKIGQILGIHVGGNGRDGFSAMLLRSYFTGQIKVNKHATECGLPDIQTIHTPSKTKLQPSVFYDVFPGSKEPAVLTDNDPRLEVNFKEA
# Method in brief: (§1)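 Irreversible (Michael acceptor) inactivation of HRV-14 3C protease, reported as a second-order rate of inactivation in M^-1 sec^-1.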
# [2] = test system: HeLa; assay: 50% cytotoxic concentration required to inhibit HRV-14 infected H1HeLa cells; assay type: functional; conditions: Homo sapiens
# [3] = molecular target: T1, Human rhinovirus A protease (Human rhinovirus sp.); assay: Ability to inactivate Human Rhinovirus 16 Protease 3C
# [4] = molecular target: T1, Human rhinovirus A protease (Human rhinovirus sp.); assay: Ability to inactivate Human Rhinovirus 2 Protease 3C
# [5] = molecular target: T2, Human rhinovirus A protease (Human rhinovirus sp., UniProt Q4U254); assay: 50% effective concentration required to inhibit Human Rhinovirus 10 Protease 3C
# T2 sequence (Q4U254 whole entry): T1 sequence (whole entry)
# [6] = molecular target: T2, Human rhinovirus A protease; assay: 50% effective concentration required to inhibit Human Rhinovirus 1A Protease 3C
# [7] = molecular target: T2, Human rhinovirus A protease; assay: 50% effective concentration required to inhibit Human Rhinovirus 2 Protease 3C
# [8] = molecular target: T2, Human rhinovirus A protease; assay: Inhibition of Human Rhinovirus 14 (HRV14) Protease 3C
# [9] = molecular target: T1, Human rhinovirus A protease (Human rhinovirus sp.); assay: Ability to inactivate Human Rhinovirus 89 Protease 3C
# [10] = molecular target: T2, Human rhinovirus A protease; assay: 50% effective concentration required to inhibit Human Rhinovirus 16 Protease 3C
# [11] = molecular target: T2, Human rhinovirus A protease; assay: 50% effective concentration required to inhibit Human Rhinovirus 89 Protease 3C
# [12] = molecular target: T1, Human rhinovirus A protease (Human rhinovirus sp.); assay: Evaluated for the rate of inactivation of Human Rhinovirus 14 (HRV14) Protease 3C; method in brief: as §1
SMILES,K obs / 1 [1],CC50 [2],EC50 [8],further results
CCOC(=O)/C=C/[C@H](C[C@@H]1CCNC1=O)NC(=O)/C=C/c1cc(Br)ccc1Br,6850 M⁻¹ s⁻¹,–,–,–
CCOC(=O)/C=C/[C@H](C[C@@H]1CCNC1=O)NC(=O)C1=Cc2cc(Cl)ccc2OC1,19700 M⁻¹ s⁻¹,> 100000 nM,160 nM,K obs / 1 [3]: 2200 M⁻¹ s⁻¹; K obs / 1 [4]: 385 M⁻¹ s⁻¹; EC50 [5]: 460 nM; EC50 [6]: 5100 nM; EC50 [7]: 650 nM
CCOC(=O)/C=C/[C@H](C[C@@H]1CCNC1=O)NC(=O)C1=Cc2cc(Br)ccc2OC1,25000 M⁻¹ s⁻¹,> 100000 nM,180 nM,K obs / 1 [4]: 372 M⁻¹ s⁻¹; EC50 [5]: 550 nM
CCOC(=O)/C=C/[C@H](C[C@@H]1CCNC1=O)NC(=O)/C=C/c1ccc2c(c1)OCO2,1960 M⁻¹ s⁻¹,> 10000 nM,1810 nM,–
CCOC(=O)/C=C/[C@H](C[C@@H]1CCNC1=O)NC(=O)c1ccc2cc(C)ccc2c1,5000 M⁻¹ s⁻¹,> 100000 nM,880 nM,–
CCOC(=O)/C=C/[C@H](C[C@@H]1CCNC1=O)NC(=O)/C=C/c1ccc(F)c(Br)c1,2860 M⁻¹ s⁻¹,> 100000 nM,630 nM,–
CCOC(=O)/C=C/[C@H](CCC(N)=O)NC(=O)C(Cc1ccccc1)NC(=O)[C@H](CC(C)C)NC(=O)OCc1ccccc1 (stereo partly specified),25000 M⁻¹ s⁻¹,> 100000 nM,540 nM,K obs / 1 [3]: 6530 M⁻¹ s⁻¹; K obs / 1 [4]: 2000 M⁻¹ s⁻¹; K obs / 1 [9]: 3440 M⁻¹ s⁻¹; EC50 [5]: 600 nM; EC50 [10]: 2300 nM; EC50 [7]: 1600 nM; EC50 [11]: 6300 nM
CCOC(=O)/C=C/[C@H](C[C@@H]1CCNC1=O)NC(=O)c1cc(-c2ccccc2)oc1C,4740 M⁻¹ s⁻¹,> 100000 nM,1940 nM,–
CCOC(=O)/C=C/[C@H](C[C@@H]1CCNC1=O)NC(=O)/C=C/c1cccc(Br)c1,–,> 10000 nM,1400 nM,K obs / 1 [12]: 2560 M⁻¹ s⁻¹
CCOC(=O)/C=C/[C@H](C[C@@H]1CCNC1=O)NC(=O)c1ccc2ccc(Br)cc2c1,31400 M⁻¹ s⁻¹,> 50000 nM,180 nM,–
CCOC(=O)/C=C/[C@H](C[C@@H]1CCNC1=O)NC(=O)C1=Cc2ccccc2OC1,886 M⁻¹ s⁻¹,> 100000 nM,1190 nM,–
CCOC(=O)/C=C/[C@H](C[C@@H]1CCNC1=O)NC(=O)c1ccc2ccccc2c1,1090 M⁻¹ s⁻¹,> 100000 nM,150 nM,K obs / 1 [4]: 110 M⁻¹ s⁻¹; EC50 [7]: 1400 nM
CCOC(=O)/C=C/[C@H](C[C@@H]1CCNC1=O)NC(=O)/C=C/c1cc2c(cc1Br)OCO2,14400 M⁻¹ s⁻¹,> 100000 nM,490 nM,–
CCOC(=O)/C=C/[C@H](C[C@@H]1CCNC1=O)NC(=O)/C=C/c1ccc(C)c(Br)c1,4080 M⁻¹ s⁻¹,> 10000 nM,1290 nM,–
